The source made the active and inactive calls. The calls are words filed in the database; no cut-off is given here.
Experiments:
Rattus norvegicus [1] = assay: Protection against cisplatin-induced […] in Sprague-Dawley rat assessed as reversal of histopathological changes in kidney at 1 mg/kg pretreated for 24 hrs followed by cisplatin challenge and subsequent qd dosing for 5 days measured 7 days post cisplatin challenge by H and E staining based light microscopic analysis; assay type: functional, organism-based
Summary of the method: (§1)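 Male Sprague-Dawley rats (200 ± 10 g) received a single ip cisplatin dose of 6 mg/kg in saline. Test agent 1 mg/kg in 5% DMSO/0.9% saline given once 24 h before cisplatin, then daily for 5 days. Sacrifice on day 7. Read-outs: serum BUN and creatinine by clinical chemistry, kidney H&E histology, and cleaved caspase-3 by Western blot of kidney homogenate. N = 6/group.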

NRK-52E [2] = assay: Protection against cisplatin-induced apoptosis in rat NRK-52E cells assessed as reduction in cleaved caspase-3 level at 10 uM after 24 hrs by Western blot analysis; assay type: functional, cell-based
Summary of the method: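 NRK-52E cells given cisplatin 30 μM with or without test agent 10 μM for 24 h. Cleaved (active) caspase-3 detected by Western blot and quantified by densitometry. Mean ± SEM, N = 3.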

NRK-52E [3] = assay: Protection against cisplatin-induced cytotoxicity in rat NRK-52E cells assessed as increase in cell viability after 24 hrs by MTT assay; assay type: functional, cell-based
Summary of the method: (§2)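 NRK-52E rat renal tubular epithelial cells (ATCC) exposed to test agent at 0, 1, 10 or 50 μM for 24 h, with or without cisplatin 30 μM (PBS stock). Viability measured by MTT. Mean ± SEM, N = 3.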

NRK-52E [4] = assay: Protection against cisplatin-induced cytotoxicity in rat NRK-52E cells assessed as improvement in morphological changes after 24 hrs by microscopic analysis; assay type: functional, cell-based
Summary of the method: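 Cells (NRK-52E) exposed to test agent at 0, 1, 10 or 50 μM plus cisplatin 30 μM for 24 h. Morphology then examined by light microscopy.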

NRK-52E [5] = assay: Cytotoxicity against rat NRK-52E cells assessed as effect on cell viability at 1 to 50 uM after 24 hrs by MTT assay; assay type: cell-based; summary of the method: as §2
Rattus norvegicus [6] = assay: Protection against cisplatin-induced […] in Sprague-Dawley rat assessed as reduction in cleaved caspase-3 level in kidneys at 1 mg/kg pretreated for 24 hrs followed by cisplatin challenge and subsequent qd dosing for 5 days measured 7 days post cisplatin challenge by Western blot analysis; assay type: functional, organism-based; summary of the method: as §1
Rattus norvegicus [7] = assay: Protection against cisplatin-induced acute liver injury in Sprague-Dawley rat assessed as restoration of serum BUN levels at 1 mg/kg pretreated for 24 hrs followed by cisplatin challenge and subsequent qd dosing for 5 days measured 7 days post cisplatin challenge; assay type: functional, organism-based; conditions: in the assay text read “acute kidney injury” for “acute liver injury”; summary of the method: as §1
Rattus norvegicus [8] = assay: Protection against cisplatin-induced acute liver injury in Sprague-Dawley rat assessed as restoration of serum creatinine levels at 1 mg/kg pretreated for 24 hrs followed by cisplatin challenge and subsequent qd dosing for 5 days measured 7 days post cisplatin challenge; assay type: functional, organism-based; conditions: in the assay text read “acute kidney injury” for “acute liver injury”; summary of the method: as §1
[9] = Renal toxicity in Sprague-Dawley rat assessed as change in serum BUN levels at 1 mg/kg administered once daily for 6 days; assay type: organism-based; conditions: in vivo, 144 h
Summary of the method: (§3)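 Male Sprague-Dawley rats (200 ± 10 g) given test agent alone at 1 mg/kg in 5% DMSO/0.9% saline, once and then daily for 5 further days. Killed on day 7. Serum BUN and creatinine measured by clinical chemistry, and kidneys examined by H&E histology.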

[10] = Renal toxicity in Sprague-Dawley rat assessed as histopathological changes in kidney at 1 mg/kg administered once daily for 6 days by H and E staining based light microscopic analysis; assay type: organism-based; conditions: in vivo, 144 h; summary of the method: as §3
NRK-52E [11] = assay: Protection against cisplatin-induced cell damage in rat NRK-52E cells assessed as reduction in reactive oxygen species generation at 10 uM after 24 hrs by DCF staining based fluorescence microscopic analysis; assay type: functional
Summary of the method: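 NRK-52E cells co-treated with cisplatin 30 μM and test agent 10 μM for 24 h. ROS stained with CM-H2DCFDA (DCF) and imaged by fluorescence. Percent ROS derived from DCF signal by region-of-interest quantitation. Mean ± SEM, N = 3.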

NRK-52E [12] = assay: Protection against cisplatin-induced cytotoxicity in rat NRK-52E cells assessed as increase in cell viability at 20 uM after 24 hrs by MTT assay; assay type: functional, cell-based
Summary of the method: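 NRK52E cells given test agent at 20 μM for 24 h, with or without cisplatin 30 μM. Vehicle is DMSO at 0.2% final. Viability read by MTT. Mean ± SEM, N = 3.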

NRK-52E [13] = assay: Protection against cisplatin-induced cell damage in rat NRK-52E cells assessed as reversal of mitochondrial membrane potential loss at 10 uM after 24 hrs by JC1 staining based fluorescence microscopic analysis; assay type: functional
Summary of the method: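 After 24 h of cisplatin 30 μM with or without test agent 10 μM, NRK-52E cells stained with JC-1 and imaged by fluorescence microscopy. Red (aggregate) and green (monomer) signals quantified by ROI. Mean ± SEM, N = 3.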

[14] = Renal toxicity in Sprague-Dawley rat assessed as change in serum creatinine levels at 1 mg/kg administered once daily for 6 days; assay type: organism-based; conditions: in vivo, 144 h; summary of the method: as §3

SMILES: CC(C)=CCOc1c2c(cc3oc(-c4ccccc4)c(OCc4ccccc4)c(=O)c13)OC(C)(C)C=C2
- Activity (Rattus norvegicus [1]): Active
- Activity (NRK-52E [2]): Active
- Activity (NRK-52E [3]): Dose-dependent effect
- Activity (NRK-52E [4]): Dose-dependent effect
- Activity (NRK-52E [5]): Non-Toxic
- Activity (Rattus norvegicus [6]): Active
- Activity (Rattus norvegicus [7]): Active
- Activity (Rattus norvegicus [8]): Active
- Activity [9]: Non-Toxic
- Activity [10]: Non-Toxic
- Activity (NRK-52E [11]): Active
- Activity (NRK-52E [12]): Active
- Activity (NRK-52E [13]): Active
- Activity [14]: Non-Toxic

— ChEMBL document CHEMBL4382270, “Total Synthesis and Biological Evaluation of Sericetin for Protection against Cisplatin-Induced Acute Kidney Injury” (J Nat Prod, 2018)
